Assay results: ChEMBL document CHEMBL4382192, “Discovery of a potent dual ALK and EGFR T790M inhibitor” (Eur J Med Chem, 2017)

Tests used:
[1] = target: Interleukin-1 receptor-associated kinase 4 (Homo sapiens) (UniProt Q9NWZ3); test: Binding affinity to wild-type human partial length IRAK4 (M1 to S460 residues) expressed in mammalian expression system assessed as residual binding level at 1 uM by Kinomescan method relative to control
[2] = target: SNF-related serine/threonine-protein kinase (Homo sapiens) (UniProt Q9NRH2); test: Binding affinity to wild-type human partial length SNRK (M1 to E339 residues) expressed in mammalian expression system assessed as residual binding level at 1 uM by Kinomescan method relative to control
[3] = target: Phosphorylase b kinase gamma catalytic chain, liver/testis isoform (Homo sapiens) (UniProt P15735); test: Binding affinity to wild-type human partial length PHKG2 (M1 to W300 residues) expressed in bacterial expression system assessed as residual binding level at 1 uM by Kinomescan method relative to control
Chain of Phosphorylase b kinase gamma catalytic chain, liver/testis isoform (Homo sapiens) (P15735 whole entry, the tested form may be a part, canonical isoform): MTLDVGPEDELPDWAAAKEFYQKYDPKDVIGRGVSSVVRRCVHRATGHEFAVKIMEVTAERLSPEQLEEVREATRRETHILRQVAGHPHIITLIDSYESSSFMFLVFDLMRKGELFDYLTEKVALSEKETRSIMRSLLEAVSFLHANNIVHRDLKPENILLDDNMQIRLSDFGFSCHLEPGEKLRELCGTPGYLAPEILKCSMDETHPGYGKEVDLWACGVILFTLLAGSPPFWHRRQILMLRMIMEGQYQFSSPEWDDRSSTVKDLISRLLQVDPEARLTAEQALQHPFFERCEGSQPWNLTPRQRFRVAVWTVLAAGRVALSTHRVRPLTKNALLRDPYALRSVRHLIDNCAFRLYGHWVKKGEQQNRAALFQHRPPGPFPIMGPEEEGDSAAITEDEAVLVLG

[4] = target: Protein kinase C delta type (Homo sapiens) (UniProt Q05655); test: Binding affinity to wild-type human partial length PRKCD (Q328 to D676 residues) expressed in bacterial expression system assessed as residual binding level at 1 uM by Kinomescan method relative to control
[5] = tested on: ALK tyrosine kinase receptor (Homo sapiens), Q9UM73 [C1156Y]; test: Binding affinity to wild-type human partial length ALK C1156Y mutant (I1088 to E1409 residues) expressed in mammalian expression system assessed as residual binding level at 1 uM by Kinomescan method relative to control
[6] = target: Mitogen-activated protein kinase kinase kinase 11 (Homo sapiens) (UniProt Q16584); test: Binding affinity to wild-type human partial length MLK3 (I77 to W399 residues) expressed in bacterial expression system assessed as residual binding level at 1 uM by Kinomescan method relative to control
[7] = tested on: Epidermal growth factor receptor (Homo sapiens), P00533 [L861Q]; test: Binding affinity to human partial length EGFR L861Q mutant (R669 to V1011 residues) expressed in bacterial expression system assessed as residual binding level at 1 uM by Kinomescan method relative to control
How it was run: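 Kinome-wide selectivity panel run by the KINOMEscan method, with the test compound at a single concentration of 1 μM. Wild-type and mutant kinases were profiled in the same screen.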

[8] = target: Tyrosine-protein kinase ABL1 (Homo sapiens) (UniProt P00519); test: Binding affinity to wild-type human phosphorylated ABL1 (S229 to K512 residues) expressed in mammalian expression system assessed as residual binding level at 1 uM by Kinomescan method relative to control
[9] = target: Rho-associated protein kinase 1 (Homo sapiens) (UniProt Q13464); test: Binding affinity to wild-type human partial length ROCK1 (M1 to R415 residues) expressed in mammalian expression system assessed as residual binding level at 1 uM by Kinomescan method relative to control
Chain of Rho-associated protein kinase 1 (Homo sapiens) (Q13464 2-1354 limits assumed): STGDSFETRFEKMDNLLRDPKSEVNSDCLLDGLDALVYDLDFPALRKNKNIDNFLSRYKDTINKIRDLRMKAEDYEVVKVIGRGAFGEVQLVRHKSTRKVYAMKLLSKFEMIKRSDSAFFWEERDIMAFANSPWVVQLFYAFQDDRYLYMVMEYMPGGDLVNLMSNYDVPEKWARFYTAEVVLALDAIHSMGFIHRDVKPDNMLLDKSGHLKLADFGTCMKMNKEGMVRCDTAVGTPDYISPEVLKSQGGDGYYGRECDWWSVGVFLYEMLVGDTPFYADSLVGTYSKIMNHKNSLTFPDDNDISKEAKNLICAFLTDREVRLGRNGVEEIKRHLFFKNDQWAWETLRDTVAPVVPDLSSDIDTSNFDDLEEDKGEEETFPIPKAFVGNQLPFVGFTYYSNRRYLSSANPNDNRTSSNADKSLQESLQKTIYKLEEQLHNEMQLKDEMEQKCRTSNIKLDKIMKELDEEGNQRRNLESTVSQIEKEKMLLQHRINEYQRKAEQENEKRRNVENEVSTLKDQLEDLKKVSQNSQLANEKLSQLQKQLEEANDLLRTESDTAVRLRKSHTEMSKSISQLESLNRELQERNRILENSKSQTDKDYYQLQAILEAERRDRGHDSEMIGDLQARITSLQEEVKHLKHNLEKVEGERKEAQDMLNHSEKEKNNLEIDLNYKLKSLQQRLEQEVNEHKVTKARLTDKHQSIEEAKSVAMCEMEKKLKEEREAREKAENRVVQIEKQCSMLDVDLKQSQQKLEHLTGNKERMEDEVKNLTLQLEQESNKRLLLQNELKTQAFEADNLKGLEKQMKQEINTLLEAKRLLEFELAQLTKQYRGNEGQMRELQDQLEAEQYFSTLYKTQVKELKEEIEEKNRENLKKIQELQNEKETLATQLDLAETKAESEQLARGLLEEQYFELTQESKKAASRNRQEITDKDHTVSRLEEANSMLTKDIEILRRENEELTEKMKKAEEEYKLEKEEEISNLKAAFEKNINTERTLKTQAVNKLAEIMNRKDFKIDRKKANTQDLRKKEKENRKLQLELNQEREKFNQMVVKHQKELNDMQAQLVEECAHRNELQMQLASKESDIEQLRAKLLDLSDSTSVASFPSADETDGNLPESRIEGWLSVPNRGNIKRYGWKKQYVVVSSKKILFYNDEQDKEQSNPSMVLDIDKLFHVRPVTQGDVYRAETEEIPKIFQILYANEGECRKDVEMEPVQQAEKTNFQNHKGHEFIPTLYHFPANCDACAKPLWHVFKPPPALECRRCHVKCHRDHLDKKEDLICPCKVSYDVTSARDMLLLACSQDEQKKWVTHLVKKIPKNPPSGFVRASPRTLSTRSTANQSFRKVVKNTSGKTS

[10] = target: Serine/threonine-protein kinase MRCK beta (Homo sapiens) (UniProt Q9Y5S2); test: Binding affinity to wild-type human partial length MRCKB (L56 to S417 residues) expressed in bacterial expression system assessed as residual binding level at 1 uM by Kinomescan method relative to control
Chain of Serine/threonine-protein kinase MRCK beta (Homo sapiens) (Q9Y5S2 whole entry, the tested form may be a part): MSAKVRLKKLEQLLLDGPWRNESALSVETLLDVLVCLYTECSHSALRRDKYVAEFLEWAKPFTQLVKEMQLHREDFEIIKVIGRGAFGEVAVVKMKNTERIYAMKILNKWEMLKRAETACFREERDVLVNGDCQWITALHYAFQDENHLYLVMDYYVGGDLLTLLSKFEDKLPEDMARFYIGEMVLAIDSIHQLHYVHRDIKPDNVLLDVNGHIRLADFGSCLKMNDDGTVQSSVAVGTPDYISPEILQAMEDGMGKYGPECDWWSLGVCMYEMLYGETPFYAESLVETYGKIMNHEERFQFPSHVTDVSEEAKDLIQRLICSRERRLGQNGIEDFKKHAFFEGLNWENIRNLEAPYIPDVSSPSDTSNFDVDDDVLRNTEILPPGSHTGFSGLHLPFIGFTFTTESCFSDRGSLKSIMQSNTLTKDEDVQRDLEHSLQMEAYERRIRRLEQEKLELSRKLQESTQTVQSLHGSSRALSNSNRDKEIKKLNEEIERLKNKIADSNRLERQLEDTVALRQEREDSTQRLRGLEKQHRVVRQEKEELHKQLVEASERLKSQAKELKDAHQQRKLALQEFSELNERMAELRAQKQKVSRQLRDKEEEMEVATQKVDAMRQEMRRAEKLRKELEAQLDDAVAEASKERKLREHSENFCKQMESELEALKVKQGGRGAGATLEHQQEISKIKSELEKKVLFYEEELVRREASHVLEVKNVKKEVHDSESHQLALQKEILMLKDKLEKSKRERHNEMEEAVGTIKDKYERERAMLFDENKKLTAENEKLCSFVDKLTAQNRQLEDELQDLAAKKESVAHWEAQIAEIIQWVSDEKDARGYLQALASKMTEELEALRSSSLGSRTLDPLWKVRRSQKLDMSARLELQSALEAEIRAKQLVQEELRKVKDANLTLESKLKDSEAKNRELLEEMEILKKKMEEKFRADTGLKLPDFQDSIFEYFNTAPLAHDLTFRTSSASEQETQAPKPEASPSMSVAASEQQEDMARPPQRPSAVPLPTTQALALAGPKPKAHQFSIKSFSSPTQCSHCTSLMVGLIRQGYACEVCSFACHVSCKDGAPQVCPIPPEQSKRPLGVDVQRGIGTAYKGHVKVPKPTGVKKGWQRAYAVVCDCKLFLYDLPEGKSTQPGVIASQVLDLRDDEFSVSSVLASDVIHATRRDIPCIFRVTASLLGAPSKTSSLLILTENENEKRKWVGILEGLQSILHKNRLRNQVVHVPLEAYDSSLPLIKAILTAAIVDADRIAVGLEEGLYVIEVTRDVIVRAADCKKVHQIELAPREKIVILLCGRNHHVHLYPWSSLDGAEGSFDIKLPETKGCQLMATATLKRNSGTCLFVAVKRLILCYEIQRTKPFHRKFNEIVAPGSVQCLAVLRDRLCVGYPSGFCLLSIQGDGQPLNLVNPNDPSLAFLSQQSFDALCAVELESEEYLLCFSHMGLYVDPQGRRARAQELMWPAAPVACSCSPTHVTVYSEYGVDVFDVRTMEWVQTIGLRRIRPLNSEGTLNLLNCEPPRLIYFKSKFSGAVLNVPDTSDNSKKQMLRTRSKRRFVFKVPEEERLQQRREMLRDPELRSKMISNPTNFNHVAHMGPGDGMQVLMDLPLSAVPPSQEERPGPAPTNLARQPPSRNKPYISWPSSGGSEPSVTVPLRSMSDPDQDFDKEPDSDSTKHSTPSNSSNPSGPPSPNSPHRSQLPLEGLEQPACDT

[11] = target: Serine/threonine-protein kinase 32C (Homo sapiens) (UniProt Q86UX6); test: Binding affinity to wild-type human partial length YANK3 (M68 to G486 residues) expressed in bacterial expression system assessed as residual binding level at 1 uM by Kinomescan method relative to control
[12] = target: Homeodomain-interacting protein kinase 1 (Homo sapiens) (UniProt Q86Z02); test: Binding affinity to wild-type human partial length HIPK1 (M146 to I555 residues) expressed in mammalian expression system assessed as residual binding level at 1 uM by Kinomescan method relative to control
Chain of Homeodomain-interacting protein kinase 1 (Homo sapiens) (Q86Z02 whole entry, looked up, the tested form may be a part): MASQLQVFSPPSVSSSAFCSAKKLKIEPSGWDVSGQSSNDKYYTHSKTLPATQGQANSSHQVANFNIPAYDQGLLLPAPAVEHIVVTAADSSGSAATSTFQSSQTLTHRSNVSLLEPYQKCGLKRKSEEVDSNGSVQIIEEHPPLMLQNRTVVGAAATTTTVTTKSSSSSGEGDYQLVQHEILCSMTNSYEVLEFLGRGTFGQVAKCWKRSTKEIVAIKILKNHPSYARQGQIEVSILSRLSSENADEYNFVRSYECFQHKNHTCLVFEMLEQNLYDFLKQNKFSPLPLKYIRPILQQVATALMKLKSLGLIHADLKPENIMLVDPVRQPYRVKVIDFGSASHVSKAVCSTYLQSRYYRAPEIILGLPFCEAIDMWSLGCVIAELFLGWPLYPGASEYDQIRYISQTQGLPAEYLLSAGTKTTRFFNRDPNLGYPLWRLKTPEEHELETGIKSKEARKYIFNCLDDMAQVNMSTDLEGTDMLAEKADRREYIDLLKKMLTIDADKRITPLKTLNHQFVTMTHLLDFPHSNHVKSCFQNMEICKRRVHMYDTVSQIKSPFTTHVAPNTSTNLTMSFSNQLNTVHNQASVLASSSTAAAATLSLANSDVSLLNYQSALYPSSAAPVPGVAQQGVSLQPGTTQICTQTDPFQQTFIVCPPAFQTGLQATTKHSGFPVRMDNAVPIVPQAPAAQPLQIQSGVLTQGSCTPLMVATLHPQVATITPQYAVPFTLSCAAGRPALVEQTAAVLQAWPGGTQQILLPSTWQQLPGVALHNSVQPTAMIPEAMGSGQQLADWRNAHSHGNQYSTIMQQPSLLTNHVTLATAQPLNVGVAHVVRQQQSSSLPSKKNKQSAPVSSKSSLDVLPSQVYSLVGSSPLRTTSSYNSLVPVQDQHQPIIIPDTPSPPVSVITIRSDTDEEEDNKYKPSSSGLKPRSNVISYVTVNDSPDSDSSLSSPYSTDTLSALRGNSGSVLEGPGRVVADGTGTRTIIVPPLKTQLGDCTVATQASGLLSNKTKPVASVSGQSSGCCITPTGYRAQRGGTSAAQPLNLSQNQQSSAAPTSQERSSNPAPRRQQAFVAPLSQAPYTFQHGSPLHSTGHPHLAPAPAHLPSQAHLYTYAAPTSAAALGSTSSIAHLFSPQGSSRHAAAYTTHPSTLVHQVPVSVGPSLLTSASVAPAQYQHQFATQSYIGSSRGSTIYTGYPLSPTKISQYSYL

[13] = target: Phosphatidylinositol 5-phosphate 4-kinase type-2 gamma (Homo sapiens) (UniProt Q8TBX8); test: Binding affinity to wild-type human partial length PIP5K2C (M1 to A421 residues) expressed in mammalian expression system assessed as residual binding level at 1 uM by Kinomescan method relative to control
Chain of Phosphatidylinositol 5-phosphate 4-kinase type-2 gamma (Homo sapiens) (Q8TBX8 whole entry, the tested form may be a part): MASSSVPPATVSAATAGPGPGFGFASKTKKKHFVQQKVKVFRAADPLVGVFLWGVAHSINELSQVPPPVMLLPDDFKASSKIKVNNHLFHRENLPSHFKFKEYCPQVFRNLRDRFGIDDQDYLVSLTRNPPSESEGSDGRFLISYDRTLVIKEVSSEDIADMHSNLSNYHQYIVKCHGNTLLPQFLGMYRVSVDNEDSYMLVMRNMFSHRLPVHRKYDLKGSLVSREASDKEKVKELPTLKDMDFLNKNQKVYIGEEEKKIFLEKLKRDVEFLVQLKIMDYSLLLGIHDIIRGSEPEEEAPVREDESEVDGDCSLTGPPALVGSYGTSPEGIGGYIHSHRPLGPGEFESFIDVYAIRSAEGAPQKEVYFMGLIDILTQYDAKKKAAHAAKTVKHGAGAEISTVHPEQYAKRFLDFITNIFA

[14] = target: Glycogen synthase kinase-3 beta (Homo sapiens) (UniProt P49841); test: Binding affinity to wild-type human full length GSK3B (M1 to T433 residues) expressed in mammalian expression system assessed as residual binding level at 1 uM by Kinomescan method relative to control
How it was run: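 Single-point kinome-wide KINOMEscan binding panel, test compound at 1 μM, run by the provider's standard protocol.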

[15] = target: Serine/threonine-protein kinase TBK1 (Homo sapiens) (UniProt Q9UHD2); test: Binding affinity to wild-type human full length TBK1 (M1 to L729 residues) expressed in mammalian expression system assessed as residual binding level at 1 uM by Kinomescan method relative to control
[16] = target: Death-associated protein kinase 2 (Homo sapiens) (UniProt Q9UIK4); test: Binding affinity to wild-type human full length DAPK2 (M1 to S370 residues) expressed in bacterial expression system assessed as residual binding level at 1 uM by Kinomescan method relative to control
[17] = target: Receptor-type tyrosine-protein kinase FLT3 (Homo sapiens) (UniProt P36888); test: Binding affinity to wild-type human partial length autoinhibited FLT3 (H564 to Y969 residues) expressed in mammalian expression system assessed as residual binding level at 1 uM by Kinomescan method relative to control
[18] = target: Tyrosine-protein kinase TXK (Homo sapiens) (UniProt P42681); test: Binding affinity to wild-type human partial length TXK (L238 to W527 residues) expressed in bacterial expression system assessed as residual binding level at 1 uM by Kinomescan method relative to control
[19] = target: Dual specificity protein kinase CLK4 (Homo sapiens) (UniProt Q9HAZ1); test: Binding affinity to wild-type human partial length CLK4 (R135 to K481 residues) expressed in bacterial expression system assessed as residual binding level at 1 uM by Kinomescan method relative to control
[20] = target: Focal adhesion kinase 1 (Homo sapiens) (UniProt Q05397); test: Binding affinity to wild-type human partial length FAK (D402 to R696 residues) expressed in bacterial expression system assessed as residual binding level at 1 uM by Kinomescan method relative to control
[21] = target: Dual specificity protein kinase TTK (Homo sapiens) (UniProt P33981); test: Binding affinity to wild-type human partial length TTK (N505 to V798 residues) expressed in bacterial expression system assessed as residual binding level at 1 uM by Kinomescan method relative to control
[22] = target: Mitogen-activated protein kinase 14 (Homo sapiens) (UniProt Q16539); test: Binding affinity to wild-type human full length p38-alpha (M1 to S360 residues) expressed in bacterial expression system assessed as residual binding level at 1 uM by Kinomescan method relative to control
[23] = target: Serine/threonine-protein kinase Sgk3 (Homo sapiens) (UniProt Q96BR1); test: Binding affinity to wild-type human partial length SGK3 (M119 to L496 residues) expressed in mammalian expression system assessed as residual binding level at 1 uM by Kinomescan method relative to control
[24] = target: Serine/threonine-protein kinase WNK3 (Homo sapiens) (UniProt Q9BYP7); test: Binding affinity to wild-type human partial length WNK3 (M1 to D434 residues) expressed in mammalian expression system assessed as residual binding level at 1 uM by Kinomescan method relative to control

## C=CC(=O)Nc1cc(Nc2ncc(Cl)c(Nc3ccccc3S(=O)(=O)C(C)C)n2)c(OC)cc1N(C)CCN(C)C
[1]
  Activity: 96%
[2]
  Activity: 72%
[3]
  Activity: 10%
[4]
  Activity: 64%
[5]
  Activity: 0.2%
[6]
  Activity: 82%
[7]
  Activity: 2%
[8]
  Activity: 7.5%
[9]
  Activity: 46%
[10]
  Activity: 100%
[11]
  Activity: 13%
[12]
  Activity: 57%
[13]
  Activity: 90%
[14]
  Activity: 93%
[15]
  Activity: 21%
[16]
  Activity: 47%
[17]
  Activity: 85%
[18]
  Activity: 0.65%
[19]
  Activity: 15%
[20]
  Activity: 0%
[21]
  Activity: 29%
[22]
  Activity: 92%
[23]
  Activity: 53%
[24]
  Activity: 100%
